Key:
[1] = tested on: MT4; assay: Dose required to achieve 50% protection of MT-4 cells from HIV-1 induced cytopathogenicity; assay type: functional, cell-based; settings: Homo sapiens
[2] = tested on: MT4; assay: Compound dose required to reduce the viability of mock-infected cells by 50%; assay type: functional; settings: Homo sapiens
[3] = biological target: Human immunodeficiency virus type 1 reverse transcriptase (Human immunodeficiency virus 1, UniProt Q72547); assay: Dose required to inhibit HIV-1 recombinant reverse transcriptase (rRT) activity by 50%.; assay type: functional
In short: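 Highly purified recombinant HIV-1 RT, assayed for RNA-dependent DNA polymerase activity. Template-primer: poly(rC)-oligo(dG)12–18 at 0.5 OD260 units/mL, with [3H]dGTP (1 Ci/mmol). Incubated 20 min at 37 °C; acid-insoluble radioactivity counted on glass fiber filters. Value is the dose giving 50% inhibition; means of three experiments.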

[4] = tested on: MT4; assay: Selectivity index calculated as the ratio between CC50 and EC50; assay type: functional
In short: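 Ratio CC50/EC50, both from MTT-read 4-day MT-4 assays (mock-infected and HIV-1 IIIB-infected, 100 CCID50) run in parallel.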

[5] = tested on: MT4; assay: Compound dose required to reduce the viability of mock-infected cells by 50%, as determined by the MTT method.; assay type: functional; settings: Homo sapiens
In short: (§1)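 Mock-infected MT-4 cells (1 × 10^4/well) exposed to serial compound concentrations, run in parallel with the antiviral assay, 4 days at 37 °C. Viability read by MTT; CC50 is the dose reducing viability by 50%. Means of three separate experiments.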

[6] = tested on: MT4; assay: Compound dose required to reduce the viability of mock-infected cells by 50%.; assay type: functional; settings: Homo sapiens; in short: as §1
[7] = tested on: MT4; assay: Compound dose required to achieve 50% protection of MT-4 cells from HIV-1 induced cytopathogenicity.; assay type: functional, cell-based; settings: Homo sapiens
In short: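 HIV-1 IIIB (100 CCID50/well) added to MT-4 cells (1 × 10^4/well) with or without serial compound concentrations; 4-day incubation at 37 °C. Viable cells counted by MTT; EC50 is the dose giving 50% protection from virus-induced cytopathogenicity. Means of three separate experiments.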

CSc1nc(O)cc(Cc2ccccc2)n1
EC50 [1]: 34.5 µM
CC50 [2]: > 431 µM
IC50 [3]: > 10 µM
SI [4]: >12

CC(C)=CCSc1nc(O)cc(Cc2cccc(C)c2)n1
EC50 [1]: 13 µM
CC50 [2]: 193 µM
SI [4]: 15

Cc1c(O)nc(SC2CCCCC2)nc1Cc1ccccc1
EC50 [1]: 0.6 µM
CC50 [2]: > 318 µM
IC50 [3]: 4.3 µM
SI [4]: >530

CSC1=N/C(=C/c2ccccc2)C(C)(C)C(=O)N1
EC50 [1]: 3.1 µM
CC50 [2]: 160 µM
IC50 [3]: 6.1 µM
SI [4]: 53

CCC(C)Sc1nc(O)cc(Cc2cccc(C)c2)n1 (stereo not drawn)
EC50 [1]: 0.6 µM
CC50 [2]: > 347 µM
IC50 [3]: 1.2 µM
SI [4]: >578

CCC(C)SC1=N/C(=C/c2ccccc2)C(C)(C)C(=O)N1 (stereo not drawn)
EC50 [1]: 3.3 µM
CC50 [2]: 16 µM
IC50 [3]: 4.3 µM
SI [4]: 4.8

Cc1cccc(Cc2cc(O)nc(SC3CCCCC3)n2)c1
EC50 [1]: 1.5 µM
CC50 [2]: > 318 µM
IC50 [3]: 2.6 µM
SI [4]: >212

Cc1cccc(Cc2cc(O)nc(SCC(C)C)n2)c1
EC50 [1]: 3.3 µM
CC50 [2]: 163 µM
IC50 [3]: 8.4 µM
SI [4]: 49

CC1(C)C(=O)NC(SC2CCCCC2)=N/C1=C/c1ccccc1
EC50 [1]: 9.1 µM
CC50 [2]: 91 µM
IC50 [3]: > 10 µM
SI [4]: 10

CC1(C)C(=O)NC(SC2CCCC2)=N/C1=C/c1ccccc1
EC50 [1]: 10 µM
CC50 [2]: 18 µM
IC50 [3]: > 10 µM
SI [4]: 1.8

Cc1c(O)nc(SCC(C)C)nc1Cc1ccccc1
EC50 [1]: 0.8 µM
CC50 [2]: 130 µM
IC50 [3]: 2.2 µM
SI [4]: 162

Cc1cccc(Cc2nc(SCC(C)C)nc(O)c2C)c1
EC50 [1]: 1.6 µM
CC50 [2]: 330 µM
IC50 [3]: 4.6 µM
SI [4]: 206

CC(C)CSc1nc(O)cc(Cc2ccccc2)n1
EC50 [1]: 5.1 µM
CC50 [2]: 186 µM
IC50 [3]: 9.4 µM
SI [4]: 36

Cc1cccc(Cc2nc(SC(C)C)nc(O)c2C)c1
EC50 [1]: 1.3 µM
CC50 [2]: 100 µM
IC50 [3]: 2.5 µM
SI [4]: 77

Cc1cccc(Cc2cc(O)nc(SC(C)C)n2)c1
EC50 [1]: 1.3 µM
CC50 [2]: 225 µM
IC50 [3]: 2.9 µM
SI [4]: 173

CC(C)CSC1=N/C(=C/c2ccccc2)C(C)(C)C(=O)N1
EC50 [1]: 3.6 µM
CC50 [2]: 20 µM
IC50 [3]: 4.6 µM
SI [4]: 5.5

Cc1c(O)nc(S)nc1Cc1ccccc1
EC50 [1]: > 108 µM
CC50 [2]: 431 µM
IC50 [3]: > 10 µM

Cc1cccc(Cc2nc(SC3CCCC3)nc(O)c2C)c1
EC50 [1]: 0.6 µM
CC50 [2]: > 318 µM
IC50 [3]: 3.4 µM
SI [4]: >530

Cc1cccc(Cc2nc(S)nc(O)c2C)c1
EC50 [1]: > 102 µM
CC50 [2]: 284 µM
IC50 [3]: > 10 µM

CCC(C)SC1=N/C(=C/c2cccc(C)c2)C(C)(C)C(=O)N1 (stereo not drawn)
EC50 [1]: > 25 µM
CC50 [2]: 25 µM

Cc1cccc(Cc2nc(SC3CCCCC3)nc(O)c2C)c1
EC50 [1]: 0.6 µM
CC50 [2]: > 304 µM
IC50 [3]: 1.3 µM
SI [4]: >506

C/C=C/CSc1nc(O)cc(Cc2cccc(C)c2)n1
EC50 [1]: 8 µM
CC50 [2]: 165 µM
SI [4]: 21

Cc1cn([C@H]2C[C@H](N=[N+]=[N-])[C@@H](CO)O2)c(=O)[nH]c1=O [ZIDOVUDINE]
CC50 [2]: > 20 µM
SI [4]: >2000

Oc1cc(Cc2ccccc2)nc(SC2CCCCC2)n1
EC50 [1]: 0.8 µM
CC50 [2]: > 330 µM
IC50 [3]: 3 µM

Cc1cccc(/C=C2/N=C(SCC(C)C)NC(=O)C2(C)C)c1
EC50 [1]: > 316 µM
CC50 [5]: > 316 µM

Cc1cccc(/C=C2/N=C(SC(C)C)NC(=O)C2(C)C)c1
EC50 [1]: > 69 µM
CC50 [2]: 69 µM

Cc1cccc(/C=C2/NC(=S)NC(=O)C2(C)C)c1
EC50 [1]: > 165 µM
CC50 [2]: 165 µM

Cc1cccc(/C=C2/N=C(SC3CCCC3)NC(=O)C2(C)C)c1
EC50 [1]: > 304 µM
CC50 [2]: > 304 µM

Cc1c(O)nc(SC2CCCC2)nc1Cc1ccccc1
EC50 [1]: 0.6 µM
CC50 [2]: > 333 µM
IC50 [3]: 3.4 µM
SI [4]: >555

CSc1nc(O)c(C)c(Cc2ccccc2)n1
EC50 [1]: 1.2 µM
CC50 [2]: > 406 µM
IC50 [3]: 4.9 µM
SI [4]: >338

CSc1nc(O)cc(Cc2cccc(C)c2)n1
EC50 [1]: 17 µM
CC50 [2]: 317 µM
IC50 [3]: > 10 µM
SI [4]: 19

CC(C)Sc1nc(O)cc(Cc2ccccc2)n1
EC50 [1]: 7.7 µM
CC50 [2]: 332 µM
IC50 [3]: > 10 µM
SI [4]: 43

Cc1ccnc2c1NC(=O)c1cccnc1N2C1CC1 [NEVIRAPINE]
EC50 [1]: 0.3 µM
CC50 [2]: > 376 µM
SI [4]: >1250

CCC(C)Sc1nc(O)c(C)c(Cc2cccc(C)c2)n1 (stereo not drawn)
EC50 [1]: 1 µM
CC50 [2]: 100 µM
IC50 [3]: 2.7 µM
SI [4]: 100

C=CCSc1nc(O)cc(Cc2cccc(C)c2)n1
EC50 [1]: 3.6 µM
CC50 [2]: 188 µM
SI [4]: 52

Cc1cccc(Cc2cc(O)nc(SC3CCCC3)n2)c1
EC50 [1]: 1.2 µM
CC50 [2]: > 333 µM
IC50 [3]: 2.6 µM
SI [4]: >278

CCC(C)Sc1nc(O)cc(Cc2ccccc2)n1 (stereo not drawn)
EC50 [1]: 1.2 µM
CC50 [2]: 150 µM
IC50 [3]: 2.7 µM
SI [4]: 125

Cc1c(O)nc(SC(C)C)nc1Cc1ccccc1
EC50 [1]: 1.8 µM
CC50 [2]: 140 µM
IC50 [3]: 2.5 µM
SI [4]: 77

Cc1cccc(/C=C2/N=C(SC3CCCCC3)NC(=O)C2(C)C)c1
EC50 [1]: > 292 µM
CC50 [2]: > 292 µM

CSc1nc(O)c(C)c(Cc2cccc(C)c2)n1
EC50 [1]: 3 µM
CC50 [2]: 385 µM
IC50 [3]: 2.5 µM
SI [4]: 128

CCC(C)Sc1nc(O)c(C)c(Cc2ccccc2)n1 (stereo not drawn)
EC50 [1]: 0.6 µM
CC50 [2]: 86 µM
IC50 [3]: 2.4 µM
SI [4]: 140

Cc1cccc(Cc2cc(O)nc(S)n2)c1
CC50 [6]: 258 µM
EC50 [7]: > 258 µM
IC50 [3]: > 10 µM

Oc1cc(Cc2ccccc2)nc(SC2CCCC2)n1
EC50 [1]: 1.7 µM
CC50 [2]: 147 µM
IC50 [3]: 2.8 µM
SI [4]: 86

CSC1=N/C(=C/c2cccc(C)c2)C(C)(C)C(=O)N1
EC50 [1]: > 5.2 µM
CC50 [2]: 5.2 µM

CC1(C)C(=O)NC(=S)N/C1=C/c1ccccc1
EC50 [1]: > 406 µM
CC50 [2]: > 406 µM

CC(C)SC1=N/C(=C/c2ccccc2)C(C)(C)C(=O)N1
EC50 [1]: 3.6 µM
CC50 [2]: 20 µM
IC50 [3]: 4.3 µM
SI [4]: 5.5
